The values that follow come from ChEMBL document CHEMBL1127092, “Crystal and molecular structure and in vitro antiproliferative and antitumor activity of two organotin (IV) carbohydrate compounds” (J Med Chem, 1993).

Broadly, the IC50 is the concentration at which inhibition is half-maximal. A low value points to greater potency in that assay.

What all share (assay type): functional, cell-based, Mus musculus
The test system of assay [1] is P815. Description: Antitumor activity against P815 cell line determined by reduction of the [3H]thymidine incorporation after a 24-h incubation period. In outline:
(§1)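 Mouse ascites tumor cells harvested 7 days after i.p. transplantation, washed, preincubated 4 h at 2.10^5 cells/mL in RPMI 1640 with 10% FCS and 1 mM glutamine under 5% CO2. Cells then exposed to compounds (ethanol stocks diluted in medium) for 24 h at 37°C. [3H]TdR (0.5 μCi) was added […] and cells were harvested 8 h later. Values are means of two experiments, each in 4-fold.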
For orientation: Uptake of a labelled nucleoside into DNA is a usual measure of proliferation.

The test system of assay [2] is L1210. In words: Antitumor activity against L1210 cell line determined by reduction of the [3H]thymidine incorporation after a 24-h incubation period. In outline:
as §1

Assay [3] has as its system MOPC 315. Description: Antitumor activity against MOPC315 cell line determined by reduction of the [3H]thymidine incorporation after a 24-h incubation period. In a few lines:
as §1

Turning to “5-(2,2-Dimethyl-[1,3]dioxolan-4-yl)-2,2-dimethyl-6-[(triphenylstannanyl)-methyl]-tetrahydro-furo[2,3-d][1,3]dioxol-6-ol”, the IC50 in assay [1], in assay [2] and in assay [3] was above 5 µM throughout.

On to “5-(2,2-Dimethyl-[1,3]dioxolan-4-yl)-2,2-dimethyl-6-triphenylstannanyl-tetrahydro-furo[2,3-d][1,3]dioxol-6-ol”, for which the IC50 in assay [1] is 0.54 µM; in assay [2], 0.76 µM; in assay [3], 0.67 µM.

As for TRIPHENYLTIN CHLORIDE, the IC50 worked out at 0.13 µM in assay [1], 0.18 µM in assay [2] and 0.2 µM in assay [3].
